Results as given in paper PMC9706633 (Poultry Science, 2022).
“Also recorded” adds a separate entry of the source.

Key:
CCK2R = settings: mammals, ref Noble and Roques, 2002, Miller and Gao, 2008, cited from earlier work; for binding affinities of CCK-8S and CCK-8NS to CCK2R compared: in words
cCCK1R [1] = experiment: pGL4-SRE-luciferase reporter assay; assay type: cell-based, chicken; settings: read-out: EC50, MAPK/ERK signaling pathway, CHO cells expressing cCCK1R, peptide 10^−12 M - 10^−6 M, 6 h, triplicates (N = 3)
Method in brief: (§1)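 CHO cells were grown in DMEM with 10% FBS at 37°C and 5% CO2. They were transiently co-transfected with 250 ng of chicken receptor plasmid (empty pcDNA3.1 as control) and 750 ng of reporter construct using jetPRIME. After 24 h, cells were reseeded and grown a further 24 h. Test peptide was then applied in DMEM, and lysate luciferase was measured. Data are mean ± SEM.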

cCCK1R [2] = experiment: Overall activation of cCCK1R; design: species or system chicken; settings: 3 cell-based luciferase reporter systems and western blots; CHO cells; in words
[3] = system: CHO cells transfected with the empty pcDNA3.1(+) vector; experiment: pGL3-NFAT-RE-luciferase negative control, CHO cells with empty pcDNA3.1; assay type: cell-based, Chinese hamster; settings: 6 h
Method in brief: (§2)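 CHO cells (DMEM, 10% FBS, penicillin/streptomycin, 37°C, 5% CO2) seeded a day ahead and co-transfected (jetPRIME) with 250 ng empty pcDNA3.1 plus 750 ng reporter: CRE (cAMP/PKA), NFAT-RE (calcium) or SRE (MAPK/ERK). After 24 h, cells were replated in 96-well plates and grown 24 h. They were then exposed to test peptide at 10−12–10−6 M in DMEM for 6 h, lysed, and read for luciferase.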

cCCK2R [4] = experiment: Western blot of CREB phosphorylation, CHO cells expressing cCCK2R; assay type: cell-based, chicken; settings: 10 nM, 10 min, normalized by β-actin, N = 4
Method in brief: (§3)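 CHO cells transfected with 1000 ng chicken CCK1R or CCK2R expression plasmid, grown in 24-well plates at 37 °C. At 24 h post-transfection, cells were exposed to test peptide (10 nM, 10 min), lysed, and immunoblotted with phospho-ERK1/2 (Thr202/Tyr204) and phospho-CREB (Ser133) rabbit mAbs. Densitometric bands normalized to β-actin, expressed as fold of untreated control; mean ± SEM, N = 4; t-test or ANOVA/Dunnett.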

cCCK1R [5] = experiment: Western blot of CREB phosphorylation, CHO cells expressing cCCK1R; assay type: cell-based, chicken; settings: 10 nM, 10 min, normalized by β-actin, N = 4
Method in brief: as §3

cCCK2R [6] = experiment: pGL3-NFAT-RE-luciferase reporter assay; assay type: cell-based, chicken; settings: read-out: EC50, calcium mobilization, CHO cells expressing cCCK2R, peptide 10^−12 M - 10^−6 M, 6 h, triplicates (N = 3)
Method in brief: as §1

[7] = system: CHO cells transfected with the empty pcDNA3.1(+) vector; experiment: pGL4-SRE-luciferase negative control, CHO cells with empty pcDNA3.1; assay type: cell-based, Chinese hamster; settings: 6 h
Method in brief: as §2

cCCK2R [8] = experiment: Overall activation of cCCK2R; design: species or system chicken; settings: 3 cell-based luciferase reporter systems and western blots; CHO cells; in words
cCCK2R [9] = experiment: pGL3-CRE-luciferase reporter assay; assay type: cell-based, chicken; settings: read-out: EC50, cAMP/PKA signaling pathway, CHO cells expressing cCCK2R, peptide 10^−12 M - 10^−6 M, 6 h, triplicates (N = 3)
cCCK1R [10] = experiment: pGL3-NFAT-RE-luciferase reporter assay; assay type: cell-based, chicken; settings: read-out: EC50, calcium mobilization, CHO cells expressing cCCK1R, peptide 10^−12 M - 10^−6 M, 6 h, triplicates (N = 3)
Method in brief: as §1

cCCK2R [11] = experiment: Western blot of ERK1/2 phosphorylation, CHO cells expressing cCCK2R; assay type: cell-based, chicken; settings: 10 nM, 10 min, normalized by β-actin, N = 4
Method in brief: as §3

cCCK1R [12] = experiment: Western blot of ERK1/2 phosphorylation, CHO cells expressing cCCK1R; assay type: cell-based, chicken; settings: 10 nM, 10 min, normalized by β-actin, N = 4
Method in brief: as §3

[13] = system: CHO cells transfected with the empty pcDNA3.1(+) vector; experiment: pGL3-CRE-luciferase negative control, CHO cells with empty pcDNA3.1; assay type: cell-based, Chinese hamster; settings: 6 h
Method in brief: as §2

cCCK1R [14] = experiment: pGL3-CRE-luciferase reporter assay; assay type: cell-based, chicken; settings: read-out: EC50, cAMP/PKA signaling pathway, CHO cells expressing cCCK1R, peptide 10^−12 M - 10^−6 M, 6 h, triplicates (N = 3)
Method in brief: as §1

cCCK2R [15] = experiment: pGL4-SRE-luciferase reporter assay; assay type: cell-based, chicken; settings: read-out: EC50, MAPK/ERK signaling pathway, CHO cells expressing cCCK2R, peptide 10^−12 M - 10^−6 M, 6 h, triplicates (N = 3)
Method in brief: as §1

Substance	binding affinities of CCK-8S and CCK-8NS to CCK2R compared (CCK2R)	binding affinity to CCK2R, fold higher than CCK-4 (CCK2R) [fold]	EC50 (cCCK1R [1]) [nM]	activation of cCCK1R, overall (cCCK1R [2])	effect on pGL3-NFAT-RE-luciferase activity in empty-vector CHO cells ([3]; N = 3)	effect on pGL3-NFAT-RE-luciferase activity in empty-vector CHO cells ([3]; N = 3, listed as CCK-8S)	CREB phosphorylation (pCREB) (cCCK2R [4])	CREB phosphorylation (pCREB) (cCCK1R [5])	EC50 (cCCK2R [6]) [nM]	effect on pGL4-SRE-luciferase activity in empty-vector CHO cells ([7]; N = 3)	effect on pGL4-SRE-luciferase activity in empty-vector CHO cells ([7]; N = 3, listed as CCK-8S)	activation of cCCK2R, overall (cCCK2R [8])	EC50 (cCCK2R [9]) [nM]	EC50 (cCCK1R [10]) [nM]	ERK1/2 phosphorylation (pERK1/2) (cCCK2R [11])	ERK1/2 phosphorylation (pERK1/2) (cCCK1R [12])	effect on pGL3-CRE-luciferase activity in empty-vector CHO cells ([13]; N = 3)	effect on pGL3-CRE-luciferase activity in empty-vector CHO cells ([13]; N = 3, listed as CCK-8S)	EC50 (cCCK1R [14]) [nM]	EC50 (cCCK2R [15]) [nM]
CCK-8NS: non-sulfated octapeptide of CCK	similar	10																		
DYMGWMDF [cCCK-8S, (Tyr (SO3H)^27) Cholecystokinin fragment 26-33 amide]	similar		0.32 ± 0.26	potently activated; also recorded: can potently activate cCCK1R; also recorded: activated preferentially	no effect	no response	potently enhance CREB phosphorylation	potently enhance CREB phosphorylation	1.93 ± 0.7	no effect	no response	can potently activate cCCK2R	29.6 ± 7.68	5.41 ± 1.15	strongly enhance ERK1/2 phosphorylation	strongly enhance ERK1/2 phosphorylation	no effect	no response	5.76 ± 1.55	1.16 ± 0.61
